Compound activity (PubChem BioAssay)
Many of the other results were omitted from the sample, so hits are more common in it than they were.
T cruzi repl – blocks replication of Trypanosoma cruzi; T. cruzi beta-gal in NIH3T3, luminescence, 90 h; inhibition, % (no concentration beside the values); 300,000 compounds, 1.4% hits;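 active = mean inhibition across valid replicates above about 55%, limit read from the data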;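 also: signal also drops with host cell toxicity which is not excluded here; higher percent means less beta-gal luminescence so fewer parasites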
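System: mouse NIH/3T3 fibroblasts infected with β-gal-expressing T. cruzi Tulahuen C4 / Input: NIH/3T3 cells, 5,000 per well / Buffer or medium: Low-serum DMEM with 2% FBS / Probe or stimulus: 5000 reporter trypomastigotes per well / Schedule: ≥90 h infection period, 3 h prior cell attachment / Measured by: GalScreen luminescence, 60 min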
CHOP UPR activ – apoptotic UPR (CHOP) activation. CHO-CHOP luciferase reporter, luminescence; percent of tunicamycin response over DMSO baseline. activation, % at 10 µM. 330,000 compounds, 0.34% hits. AID 449763;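 active = at 10 µM dose, activation of 40% or more, normalized to positive control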
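Assay system: CHO cells with stable CHOP pathway luciferase reporter; Buffer or medium: F12 plus 10% serum; Times: 16-18 h cell attachment, then 6 h compound exposure, 37 °C; Signal: luciferase luminescence; Read-out basis: percent activation relative to tunicamycin control; Control set: tunicamycin high control, DMSO low control.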
L major viab – Leishmania major promastigote growth inhibition; Leishmania major promastigotes, resazurin fluorescence viability; inhibition, % at 10 µM; 200,000 compounds, 9% hits; in the data active = inhibition above about 50%;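 also: promastigotes grown with compound for 44 hours at 28 °C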
CHOP inhibitor – inhibitors of CHOP induction in ER stress response; CHO-K1 CHOP-promoter luciferase, tunicamycin-induced, 15-18 h; inhibition, % at 10 µM; 220,000 compounds, 3.8% hits; AID 2732;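 active = compounds that reduced the stress-induced luciferase reporter signal by more than about 70% of percent inhibition, limit read from the data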
Dynein transport – dynein cargo transport inhibition; 3617.4 mouse cells, GR-EGFP nuclear translocation imaging; test concentration mostly 20 µM; stimulated with dexamethasone, 1 µM; hits give low values; z-score, hits read low; 220,000 compounds, 0.47% hits;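 active = plate z-score of nuclear minus cytoplasmic receptor signal below a set negative limit, without overly bright fluorescence or cell loss, cut at about -3.5 in these data, passing the limit was not always enough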;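 also: z-score of nuclear minus cytoplasmic ring GR-EGFP intensity difference per well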
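Also added – dexamethasone, 1.0 µM final · Buffer or medium – tet-free, stripped-serum medium · Schedule – induction 48 h, compound 1 h, agonist 30 min · Detection – formaldehyde fixation, Hoechst nuclear stain, 10x automated fluorescence imaging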
UPR XBP1 act – adaptive UPR (XBP1) activation | CHO-XBP1 luciferase reporter, IRE1-XBP1 UPR activation, luminescence; percent of tunicamycin response, DMSO as zero | activation, % at 20 µM | 330,000 compounds, 0.33% hits;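 active = versus positive control, 20 µM dose yields 30% or more activation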
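Signal: luciferase luminescence; Assay system: CHO-XBP1 luciferase reporter cells; Amount: one thousand reporter cells per well; Dosing: 20 µM single concentration, DMSO 1%; Benchmarks: high control tunicamycin 10 µg/mL final, low control DMSO vehicle only; Schedule: 6 h compound exposure at 37 °C, 5% CO2; Evaluation: percent activation relative to tunicamycin reference.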
Of the large screens only hits and unclear results are named; the others gave an inactive call.

CC(OC(=O)CNC(=O)COc1ccccc1)C(=O)N(C)Cc1ccccc1 (configuration not stated)	none (no result: L major viab, CHOP inhibitor, Dynein transport)
CCCOc1ccc(CCC(=O)N/N=C/c2ccc([N+](=O)[O-])o2)cc1	none (no result: L major viab)
c1ccc(C(c2nnnn2Cc2ccco2)N2CCN(c3nc4ccccc4s3)CC2)cc1 (configuration not stated)	L major viab 98
COc1cccc(Oc2nc(-c3ccncc3)nc3ccccc23)c1	T cruzi repl 55.2 (no result: L major viab)
O=C(NCCN1CCOCC1)c1ccc2c(c1)N(Cc1cccc(F)c1)C(=O)c1ccccc1S2	L major viab 100
O=C(NCCc1ccc(Cl)cc1)c1cc(-c2ccccn2)nc2ccccc12	none (no result: L major viab, CHOP inhibitor, Dynein transport)
CCOC(=O)C1(Cc2ccccc2)CCN(Cc2ccc3c(c2)OCCO3)CC1	L major viab 92
COc1cccc(CN(C)C(=O)c2cc(-c3cccs3)nc3ccccc23)c1	none (no result: L major viab, CHOP inhibitor, Dynein transport)
CC1CC(C)CN(CCCn2c(=S)[nH]c3ccccc3c2=O)C1 (configuration not stated)	L major viab 89
COc1cccc(CNC(=O)Cn2ccc3cc(S(=O)(=O)N4CCCCCC4)ccc32)c1	none (no result: L major viab, CHOP inhibitor, Dynein transport)
Cc1ccc(C)c(N2N=C(C(=O)Nc3ccc(N4CCOCC4)cc3)CCC2=O)c1	none (no result: T cruzi repl, L major viab, CHOP inhibitor, Dynein transport)
C=CCOc1c(CNc2ccc(S(N)(=O)=O)cc2)cccc1OC	none
COC(=O)c1ccc(COc2ccc(/C=N/NC(N)=S)cc2)o1	T cruzi repl 55 (no result: L major viab)
O=C(CNc1cccc(S(=O)(=O)N2CCOCC2)c1)N1CCc2ccccc21	none (no result: L major viab)
COC(=O)c1cccn(CC(=O)c2ccc(Cl)cc2)c1=O	none
CC(=O)c1ccc(N2CCN(c3ccc(S(=O)(=O)NCCN(C)C)cc3[N+](=O)[O-])CC2)cc1	T cruzi repl 59 (no result: L major viab)
CC(C)C[C@H](NC(=O)c1cc2cc(Cl)ccc2n1C)C(=O)N1CCC(C(=O)O)CC1	none (no result: CHOP UPR activ, L major viab, CHOP inhibitor, Dynein transport, UPR XBP1 act)
C=CCc1c(C)nc(-c2ccccc2)nc1Nc1ccccc1O	L major viab 62
CCN1CCCC1CNCc1ccccc1OCc1ccc(F)cc1 (configuration not stated)	L major viab 100
Cc1ccc2[nH]c3c(N4CCN(Cc5ccccc5)CC4)ncnc3c2c1	L major viab 57
CN1CCCN(C(=O)c2cc(-c3ccc(Cl)c(Cl)c3Cl)nc3ccccc23)CC1	L major viab 55.2
COc1ccccc1N(CC(=O)N1CCCC1)S(=O)(=O)c1cc([N+](=O)[O-])ccc1Cl	none (no result: T cruzi repl, L major viab, CHOP inhibitor, Dynein transport)
O=C(CCC1CCCN(Cc2ccc3c(c2)CCO3)C1)NCc1ccc(F)c(F)c1 (configuration not stated)	T cruzi repl 63.4, L major viab 98.7
O=C(COC(=O)c1ccccc1O)Nc1ccc(OC(F)F)cc1	CHOP inhibitor 72
COc1cccc(CCc2nnc(CCC(=O)NCCC3CCCCO3)o2)c1 (configuration not stated)	none (no result: L major viab, CHOP inhibitor, Dynein transport)
COC(=O)Cn1ncc(N2C3CC(CC(C)(C)C3)C2C)c(Cl)c1=O (configuration not stated)	L major viab 81.0
CC(C)Cc1ccc(C(=O)NCCOc2ccccc2)o1	none (no result: L major viab, CHOP inhibitor, Dynein transport)
CN1CCN(c2ccc([N+](=O)[O-])c(-n3nc(-c4ccccc4)c4ccccc4c3=O)c2)CC1	L major viab 99.3
CC(C)(C)c1nc2c(s1)CCc1onc(-c3ccc(Cl)cc3)c1-2	none (no result: L major viab, CHOP inhibitor, Dynein transport)
CC(C)(C)c1ccc(Oc2ccc(N)cn2)cc1	CHOP inhibitor 88.1 (no result: L major viab)
CN(Cc1c(C(=O)N/N=C/c2cccc(Cl)c2)nnn1-c1nonc1N)c1ccccc1	none (no result: L major viab, CHOP inhibitor, Dynein transport)
CC(C)NC(=O)C1CCN(C2CCN(Cc3nc4ccccc4s3)CC2)CC1	L major viab 86
CC(C)(O)CC[C@H](OC(=O)c1ccccc1)[C@](C)(O)[C@H]1CC[C@@]2(O)C3=CC(=O)[C@@H]4C[C@@H](O)[C@H](O)C[C@]4(C)C3CC[C@]12C (some centres not stated)	none (no result: L major viab, CHOP inhibitor, Dynein transport)
Cc1cccc(Nc2nc3c(S(=O)(=O)c4ccccc4)nnn3c3ccccc23)c1	L major viab 50
CCOc1ccc2[nH]c(=O)c(CN(Cc3cccs3)Cc3nnnn3C(C)(C)CC)cc2c1	T cruzi repl 58.5, L major viab 58.9
Cc1[nH]c(C)c(S(=O)(=O)N2CCN(c3ccccc3)CC2)c1C(=O)N1CCCCC1	none (no result: L major viab, CHOP inhibitor, Dynein transport)
CCOc1ccccc1/C=C(\C#N)C(=O)NC1CC1	none (no result: L major viab, CHOP inhibitor, Dynein transport)
NC(=S)N=Nc1c(O)n(Cc2ccc(F)cc2)c2ccccc12	none
CCN(CC)CCCNC1=C(Cl)C(=O)c2ccccc2C1=O	T cruzi repl 79, L major viab 100
COCc1cc(C)nc(SCC(=O)Oc2ccccc2)c1C#N	none
Cc1cc(C(=O)Nc2cccc(S(=O)(=O)N3CCCCC3)c2)c2ccccc2n1	none
S=C(NCCc1ccccc1)N1CCN(Cc2ccccc2)CC1	L major viab 58
O=C(Nc1ccncc1)Nc1ccc(Cl)cc1	none (no result: L major viab, CHOP inhibitor, Dynein transport)
CC1CCC(C(C)C)C(OCC(O)CNC(C)c2ccccc2)C1 (configuration not stated)	L major viab 77, CHOP inhibitor 93
CCN1CCN(CCCOc2ccc(Cl)cc2Br)CC1	T cruzi repl 57, L major viab 96
COCCn1nnnc1C(CC(C)C)N1CCN(c2nc3ccccc3s2)CC1 (configuration not stated)	none
COc1c(C)cc(Br)cc1C(=O)Nc1ccc(Cc2ccncc2)cc1	T cruzi repl 60.5, L major viab 96.5
CSc1ncccc1C(=O)OCC(=O)Nc1cc(C(F)(F)F)ccc1N1CCOCC1	CHOP inhibitor 71.0
CCCNc1nc2ccccc2n2c(C)nnc12	none (no result: L major viab, CHOP inhibitor, Dynein transport)
CCCN(CCC)Cc1cc2ccccc2c2c1COC2	none
Cc1cccc(C)c1NS(=O)(=O)c1ccc(-c2cnc(C3CC3)o2)cc1	none (no result: L major viab, CHOP inhibitor, Dynein transport)
CN(CCN1CCOCC1)C(=O)c1cc(COc2ccc(F)c(F)c2)on1	none (no result: L major viab, CHOP inhibitor, Dynein transport)
Cc1ccccc1OCCCC(=O)Nc1ccc(Br)cc1	CHOP inhibitor 95.8
O=C(CCNC(=O)c1ccc(Br)cc1)NCC1COc2ccccc2O1 (configuration not stated)	none (no result: L major viab, CHOP inhibitor, Dynein transport)
Oc1ccc(Nc2nc(NCC3CCCO3)c3ccccc3n2)cc1 (configuration not stated)	L major viab 100
